Each block holds one compound with its values, some of them ahead of it. Active and inactive are the calls of the source. No cut-off for these calls is given here. Positions of bridges follow the written chain, without caps; N, C: chain ends. Residues, ends and D or L forms follow the SMILES beside them. *: point of attachment. Octanoyl = CCCCCCCC(=O)*
Columns and labels:
Neuropilin-1 [1] = biological target: T1, Neuropilin-1 (Homo sapiens, UniProt O14786); assay: Binding affinity to N-terminal His6-tagged recombinant human NRP1-b1 domain expressed in Escherichia coli Rosetta Gami 2 (DE3) pLysS cells by SPR method
Method in brief: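 Human NRP1-b1 (residues 273–427, His6-tagged) was amine-coupled to a CM5 chip at high and low density; an unmodified spot served as reference. Runs were at 25 °C in PBS with 0.05% P20 and 3% DMSO. Compound was tested as 2-fold dilutions from 16 µM to 31 nM with 60 s injections. KD was taken from steady-state responses, DMSO-corrected; mean ± SD of the two surfaces.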

Mus musculus [2] = assay: Tmax in BALB/c mouse at 2 mg/kg, iv administered as bolus dose by LC-MS method; assay type: ADME, organism-based; details: in vivo
Method in brief: (§1)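 Female BALB/c mice, 6–8 weeks old, received 2 mg/kg as a tail-vein bolus formulated in 7.5% DMSO. Blood was taken by cardiac puncture at 5, 15, 30, 60, 180 and 240 min. Plasma was separated by centrifugation, snap-frozen and assayed by LC-MS/MS with electrospray ionization.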

HUVEC [3] = assay: Antimigratory activity in HUVEC assessed as delay in VEGFA-induced wound closure at 30 uM after 5 days; assay type: functional, cell-based; details: Homo sapiens
Method in brief: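 HUVECs were starved overnight in 1% EBM, then wounded at 95% confluence. Wells received 1% EGM with 0.1% DMSO, 25 ng/mL VEGF-A and/or 30 μM compound. Migration into the wound was imaged every 2 h by live-cell imaging. Three independent experiments, 12 replicates per treatment.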

HUVEC [4] = assay: Antimigratory activity in VEGFA-induced HUVEC at 30 uM after 4 hrs by transwell assay relative to control; assay type: functional, Homo sapiens
Method in brief: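 Transwell chemotaxis used 8 µm pore PET inserts. The bottom chamber held serum-free medium with or without 25 ng/mL VEGF-A, 0.1% DMSO, or 30 µM compound. HUVECs in serum-free EBM were added to the top chamber and incubated at 37 °C for 4 h. Non-migrated cells were removed, and membranes were fixed and stained. Migrated cells were counted in three random fields per well across five independent experiments, reported as mean ± SEM.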

Homo sapiens [5] = organism: Homo sapiens; assay: Antiinvasive activity in NRP1 expressing human A375P spheroids at 30 uM after 7 days; assay type: functional
Neuropilin-1 [6] = biological target: T1, Neuropilin-1; assay: Inhibition of VEGF-A-stimulated NRP1-mediated VEGFR2 phosphorylation at Tyr1175 in HUVEC at 30 uM preincubated for 30 mins followed by VEGFA stimulation measured after 10 mins by immunoblot method relative to control; assay type: cell-based
Method in brief: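 Confluent HUVECs serum-starved 16 h in 0.5% serum, preincubated 30 min with 3, 10 or 30 µM compound, 0.1% DMSO or medium, then 1 ng/mL VEGF-A for 10 min. RIPA lysates were immunoblotted. Densitometry of pVEGF-R2/KDR was normalised to total VEGF-R2/KDR, from three independent experiments, means ± SEM.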

Neuropilin-1 [7] = biological target: T1, Neuropilin-1; assay: Inhibition of biotinylated VEGF-A binding to N-terminal His6-tagged recombinant human NRP1-b1 domain expressed in Escherichia coli Rosetta Gami 2 (DE3) pLysS cells after 2 hrs
HUVEC [8] = assay: Antiangiogenic activity in HUVEC co-cultured with HDF assessed as inhibition of VEGFA-induced tubular network length at 30 uM after 4 days by immunofluorescence method relative to control; assay type: functional; details: Homo sapiens, 96 h
Method in brief: (§2)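 HDF were grown to confluence in 24-well plates and 10000 HUVECs were seeded on top in endothelial growth medium with 1% FBS. Cocultures received 0.1% DMSO, VEGF 25 ng/mL, 30 μM compound, or compound plus VEGF, for 4 days at 37 °C. They were ethanol-fixed and stained for von Willebrand factor. Branch points, network area and length were scored in four fields per well; three independent experiments.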

HUVEC [9] = assay: Antiangiogenic activity in HUVEC co-cultured with HDF assessed as inhibition of number of VEGFA-induced branch points in tubular networks at 30 uM after 4 days by immunofluorescence method relative to control; assay type: functional; details: Homo sapiens, 96 h; method in brief: as §2
HUVEC [10] = assay: Antimigratory activity in HUVEC at 30 uM after 4 hrs by transwell assay; assay type: functional, cell-based; details: Homo sapiens
Method in brief: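 HUVECs (1.5×10^5 per well, serum-free EBM) were placed in upper inserts with 8 µm pores. The bottom chamber held serum-free medium with 25 ng/mL VEGF-A, 0.1% DMSO, 30 μM compound, or VEGF-A plus compound. After 4 h at 37 °C, cells that migrated were stained and counted in three random fields; five independent experiments.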

Mus musculus [11] = assay: Cmax in BALB/c mouse at 2 mg/kg, iv administered as bolus dose by LC-MS method; assay type: ADME, organism-based; design: dose 2 mg/kg, route intravenous; details: in vivo; method in brief: as §1
Mus musculus [12] = assay: AUC (infinity) in BALB/c mouse at 2 mg/kg, iv administered as bolus dose by LC-MS method; assay type: ADME, organism-based; design: dose 2 mg/kg, route intravenous, time infinity; details: in vivo; method in brief: as §1
Neuropilin-1 [13] = biological target: T1, Neuropilin-1; assay: Binding affinity to N-terminal His6-tagged recombinant human NRP1-b1 domain expressed in Escherichia coli Rosetta Gami 2 (DE3) pLysS cells at 200 uM treated every 2 mins by ITC method
Mus musculus [14] = assay: Volume of distribution in BALB/c mouse at 2 mg/kg, iv administered as bolus dose by LC-MS method; assay type: ADME, organism-based; details: in vivo; method in brief: as §1
Mus musculus [15] = assay: Half life in BALB/c mouse at 2 mg/kg, iv administered as bolus dose by LC-MS method; assay type: ADME, organism-based; details: in vivo; method in brief: as §1
Mus musculus [16] = organism: Mus musculus; assay: Immunomodulating activity in C57/Bl6 mouse Nrp1-positive Treg cells assessed as inhibition of glioma conditioned media-induced TGFbeta production at 500 nM preincubated for 2 hrs followed by glioma conditioned media challenge measured after 12 hrs by ELISA; assay type: functional
Method in brief: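 CD4+ Nrp1+ splenic T cells from 6-week-old C57/Bl6 mice were plated at 200000 per well on anti-CD3ε with anti-CD28 and expanded 72 h. Cells were pretreated 2 h with DMSO or 500 nM compound. They were then given 50% conditioned medium from serum-starved GL261 cells, and TGFβ was measured by ELISA after 12 h.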

[17] = biological target: T2, Neuropilin-2 (Homo sapiens) (UniProt O60462); assay: Binding affinity to His6-tagged recombinant human NRP2 at 62.5 to 1000 nM treated for 60 secs by SPR method
T2 sequence (whole entry): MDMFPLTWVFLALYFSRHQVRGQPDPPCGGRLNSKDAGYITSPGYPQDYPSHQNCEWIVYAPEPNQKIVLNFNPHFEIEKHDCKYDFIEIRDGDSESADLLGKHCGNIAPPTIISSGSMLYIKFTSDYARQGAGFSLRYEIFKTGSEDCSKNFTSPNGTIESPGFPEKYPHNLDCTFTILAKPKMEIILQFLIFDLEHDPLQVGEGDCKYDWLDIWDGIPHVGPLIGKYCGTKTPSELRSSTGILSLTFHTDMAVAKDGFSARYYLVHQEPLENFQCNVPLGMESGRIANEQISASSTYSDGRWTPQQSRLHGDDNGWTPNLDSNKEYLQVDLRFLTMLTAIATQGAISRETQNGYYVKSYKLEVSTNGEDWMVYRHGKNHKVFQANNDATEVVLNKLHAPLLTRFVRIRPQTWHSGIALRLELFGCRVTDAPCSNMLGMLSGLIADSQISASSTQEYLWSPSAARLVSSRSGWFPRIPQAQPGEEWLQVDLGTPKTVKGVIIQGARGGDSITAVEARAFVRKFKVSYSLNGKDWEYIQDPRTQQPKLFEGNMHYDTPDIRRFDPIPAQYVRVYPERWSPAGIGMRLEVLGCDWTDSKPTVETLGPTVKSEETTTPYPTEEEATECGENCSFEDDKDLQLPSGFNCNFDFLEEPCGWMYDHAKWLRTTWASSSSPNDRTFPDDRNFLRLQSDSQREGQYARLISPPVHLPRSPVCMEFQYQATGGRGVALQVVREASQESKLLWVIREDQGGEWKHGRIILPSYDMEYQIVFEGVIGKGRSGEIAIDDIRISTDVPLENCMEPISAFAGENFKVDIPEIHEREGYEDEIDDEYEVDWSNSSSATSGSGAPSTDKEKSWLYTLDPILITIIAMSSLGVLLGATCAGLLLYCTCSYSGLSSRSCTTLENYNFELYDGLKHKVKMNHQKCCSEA

Aorta = assay: Antiangiogenic activity in wild type C57Bl/6 mouse aortic ring assessed as inhibition of VEGFA-induced vessel sprouting at 30 uM after 7 days relative to control; assay type: functional
Method in brief: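 Thoracic aortas from female wild-type C57Bl/6 mice were cut into 0.5 mm rings, serum-starved overnight, and embedded in rat-tail type 1 collagen. Rings were cultured in OptiMEM with 2.5% FBS containing 0.1% DMSO, 25 ng/mL VEGF-A and/or 30 μM compound at 37 °C for 7 days, with medium changed on days 3 and 5. They were then fixed and stained with isolectin B4 and SMA, and sprout area was quantified by image analysis.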

Homo sapiens [18] = organism: Homo sapiens; assay: Antiinvasive activity in VEGFA-induced NRP1 expressing human A375P spheroids at 30 uM after 7 days; assay type: functional
Neuropilin-1 [19] = biological target: T1, Neuropilin-1; assay: Inhibition of biotinylated VEGF-A binding to human NRP1 expressed in human DU145 cells after 2 hrs; assay type: cell-based
Neuropilin-1 [20] = biological target: T1, Neuropilin-1; assay: Binding affinity to recombinant human NRP1 extracellular domain by SPR method
[21] = Half life in human plasma at 10 uM by MS/MS analysis; assay type: ADME, cell-free

T1 sequence (O14786 whole entry, the tested form may be a part): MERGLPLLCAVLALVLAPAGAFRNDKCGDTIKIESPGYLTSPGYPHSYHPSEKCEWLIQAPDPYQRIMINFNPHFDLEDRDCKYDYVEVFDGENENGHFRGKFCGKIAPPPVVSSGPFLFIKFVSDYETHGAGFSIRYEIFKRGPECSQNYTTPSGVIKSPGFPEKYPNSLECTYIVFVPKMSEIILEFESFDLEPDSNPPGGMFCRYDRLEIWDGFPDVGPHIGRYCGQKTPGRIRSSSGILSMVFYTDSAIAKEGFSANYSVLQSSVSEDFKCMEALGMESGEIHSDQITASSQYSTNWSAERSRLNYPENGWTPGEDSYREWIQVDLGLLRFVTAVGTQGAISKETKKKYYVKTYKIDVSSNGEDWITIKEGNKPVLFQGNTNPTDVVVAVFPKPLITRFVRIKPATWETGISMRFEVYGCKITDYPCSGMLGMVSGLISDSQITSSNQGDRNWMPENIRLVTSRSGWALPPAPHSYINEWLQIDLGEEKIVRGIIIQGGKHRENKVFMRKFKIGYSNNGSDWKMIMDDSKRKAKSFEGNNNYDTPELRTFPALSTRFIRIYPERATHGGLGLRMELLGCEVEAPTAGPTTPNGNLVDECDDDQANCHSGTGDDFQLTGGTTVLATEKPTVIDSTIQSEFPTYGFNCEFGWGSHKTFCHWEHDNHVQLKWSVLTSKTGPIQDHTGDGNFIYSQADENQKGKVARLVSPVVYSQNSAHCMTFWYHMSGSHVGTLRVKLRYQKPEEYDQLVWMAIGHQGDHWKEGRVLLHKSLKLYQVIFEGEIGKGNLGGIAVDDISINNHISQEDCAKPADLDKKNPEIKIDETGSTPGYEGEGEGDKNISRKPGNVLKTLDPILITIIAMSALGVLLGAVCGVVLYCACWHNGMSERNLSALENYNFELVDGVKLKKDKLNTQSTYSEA

SMILES: N=C(N)NCCC[C@H](NC(=O)c1sccc1NS(=O)(=O)c1cc(-c2ccc3c(c2)CNC3)cc2c1OCC2)C(=O)O
Kd (Neuropilin-1 [1]): 2170 nM

SMILES: N=C(N)NCCC[C@H](NC(=O)c1sccc1NS(=O)(=O)c1cc(-c2cccc(CN)c2)cc2c1OCC2)C(=O)O
Kd (Neuropilin-1 [1]): 2440 nM

SMILES: N=C(N)NCCC[C@H](NC(=O)c1sccc1NS(=O)(=O)c1cc(-c2cccc(CN3CCC(N4CCOCC4)CC3)c2)cc2c1OCC2)C(=O)O
Kd (Neuropilin-1 [1]): 1380 nM

SMILES: N=C(N)NCCC[C@H](NC(=O)c1sccc1NS(=O)(=O)c1cc(-c2ccccc2CN2CCCCC2)cc2c1OCC2)C(=O)O
Kd (Neuropilin-1 [1]): 2280 nM

SMILES: N#CCC1CCN(Cc2ccccc2-c2cc3c(c(S(=O)(=O)Nc4ccsc4C(=O)N[C@@H](CCCNC(=N)N)C(=O)O)c2)OCC3)CC1
Kd (Neuropilin-1 [1]): 1860 nM

The next lines start with results.

Kd (Neuropilin-1 [1]): 1410 nM
SMILES: N#CCC1CCN(Cc2cccc(-c3cc4c(c(S(=O)(=O)Nc5ccsc5C(=O)N[C@@H](CCCNC(=N)N)C(=O)O)c3)OCC4)c2)CC1

Tmax (Mus musculus [2]): 4.8 min
inhibition (Neuropilin-1 [6]): 50%
IC50 (Neuropilin-1 [7]): 609 nM
Cmax (Mus musculus [11]): 1678 ng/mL
AUC (Mus musculus [12]): 2379 ng·h/mL
Kd (Neuropilin-1 [1]): 1320 nM
Ka (Neuropilin-1 [13]): 4.14 ×10⁶ /M
Vd (Mus musculus [14]): 4.39682 L/kg
t1/2 (Mus musculus [15]): 257 min
Activity [17]: inactive
IC50 (Neuropilin-1 [19]): 1600 nM
SMILES: N=C(N)NCCC[C@H](NC(=O)c1sccc1NS(=O)(=O)c1cc(-c2ccc(CN)cc2)cc2c1OCC2)C(=O)O
Activity (HUVEC [3]): Active
Activity (HUVEC [4]): >60%
Activity (Homo sapiens [5]): inactive
inhibition at 30 µM (HUVEC [8]): 40%
inhibition at 30 µM (HUVEC [9]): 41%
Activity (HUVEC [10]): inactive
inhibition (Mus musculus [16]): Active
fold change (FC) (Aorta): 7
Activity (Homo sapiens [18]): Active

Kd (Neuropilin-1 [20]): 76 nM
half-life at 10 µM [21]: < 5 min
SMILES: CCCCCCCC(=O)N[C@@H](CO)C(=O)N[C@H]1CSSC[C@@H]2NC(=O)[C@H]([C@@H](C)O)NC(=O)[C@H](CCCNC(=N)N)NC(=O)[C@H](CCC(=O)O)NC(=O)[C@H](CC(N)=O)NC(=O)[C@H](CC(C)C)NC(=O)[C@H](CCC(=O)O)NC(=O)[C@H](CC(C)C)NC(=O)[C@H](CCC(N)=O)NC(=O)[C@H](CCCNC(=N)N)NC(=O)[C@H](C)NC(=O)[C@H](CCCCN)NC(=O)[C@H](CSSC[C@@H](C(=O)N[C@@H](CC(=O)O)C(=O)N[C@@H](CCCCN)C(=O)N3CCC[C@H]3C(=O)N[C@@H](CCCNC(=N)N)C(=O)N[C@@H](CCCNC(=N)N)C(N)=O)NC(=O)[C@H](CCCNC(=N)N)NC2=O)NC(=O)[C@H](CCCNC(=N)N)NC(=O)[C@H](CO)NC(=O)[C@H](CC(=O)O)NC(=O)[C@H]([C@@H](C)O)NC(=O)[C@H](CC(N)=O)NC(=O)[C@H](CCCCN)NC1=O (Octanoyl-SCKNTDSRCKARQLELNERTCRCDKPRR-NH2; disulfide 2-21, 9-23)

Kd (Neuropilin-1 [1]): 1870 nM
SMILES: N=C(N)NCCC[C@H](NC(=O)c1sccc1NS(=O)(=O)c1cc(-c2ccccc2CN)cc2c1OCC2)C(=O)O

Kd (Neuropilin-1 [1]): 1560 nM
SMILES: N=C(N)NCCC[C@H](NC(=O)c1sccc1NS(=O)(=O)c1cc(-c2cccc(CN3CCC(C(N)=O)CC3)c2)cc2c1OCC2)C(=O)O

— ChEMBL document CHEMBL4177756, “Small Molecule Neuropilin-1 Antagonists Combine Antiangiogenic and Antitumor Activity with Immune Modulation through Reduction of Transforming Growth Factor Beta (TGFβ) Production in Regulatory T-Cells” (J Med Chem, 2018)
